Legend:
[1] = biological target: E. coli cells expressing NDM-1 (Klebsiella pneumoniae, UniProt C7C422); format: cell-based
[2] = tested on: VERO; experiment: Cytotoxicity, MTT assay; format: cell-based, African green monkey; conditions: 260, 355 and 530 μM, 24 hs
[3] = biological target: NDM-1 (Klebsiella pneumoniae, UniProt C7C422); experiment: Imipenem hydrolysis by purified NDM-1, competitive inhibition model; format: biochemical; conditions: for Fold more active against NDM-1 than its enantiomer / Fold more potent NDM-1 inhibitor than L-BTZ-1: ratio of Ki values
Sequence of NDM-1 (C7C422 29-270, looked up, species assumed): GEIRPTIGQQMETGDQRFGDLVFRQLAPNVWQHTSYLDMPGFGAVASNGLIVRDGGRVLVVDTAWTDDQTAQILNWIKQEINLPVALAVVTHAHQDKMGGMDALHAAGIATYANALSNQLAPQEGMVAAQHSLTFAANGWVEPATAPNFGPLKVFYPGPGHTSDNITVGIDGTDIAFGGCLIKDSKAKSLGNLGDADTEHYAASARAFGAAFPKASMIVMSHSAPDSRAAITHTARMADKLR

[4] = tested on: L929; experiment: Cytotoxicity, MTT assay; format: cell-based, mouse; conditions: 260, 355 and 530 μM, 24 hs
[5] = tested on: K. pneumoniae (1.37), NDM; experiment: Imipenem MIC, broth microdilution, clinical isolate; format: cell-based; conditions: MMTZ at constant 100 mg/L
In short: (§1)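 Clinical Enterobacterales isolates producing MBLs. Carbapenem MIC was determined for the carbapenem alone and in the presence of test compound, and the shift in MIC was assessed. Imipenem was the carbapenem for most strains. Morganellaceae strains were tested with meropenem instead, because of their intrinsic reduced susceptibility to imipenem.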

[6] = tested on: HEK293; experiment: Cytotoxicity, MTT assay; format: cell-based, human; conditions: 260, 355 and 530 μM, 24 hs
[7] = biological target: VIM-2 (Escherichia coli, UniProt Q5U7L7); experiment: Imipenem hydrolysis by purified VIM-2, competitive inhibition model; format: biochemical
[8] = biological target: IMP-1 (Serratia marcescens, UniProt P52699); experiment: Imipenem hydrolysis by purified IMP-1, competitive inhibition model; format: biochemical
Sequence of IMP-1 (P52699 19-246, looked up, species assumed): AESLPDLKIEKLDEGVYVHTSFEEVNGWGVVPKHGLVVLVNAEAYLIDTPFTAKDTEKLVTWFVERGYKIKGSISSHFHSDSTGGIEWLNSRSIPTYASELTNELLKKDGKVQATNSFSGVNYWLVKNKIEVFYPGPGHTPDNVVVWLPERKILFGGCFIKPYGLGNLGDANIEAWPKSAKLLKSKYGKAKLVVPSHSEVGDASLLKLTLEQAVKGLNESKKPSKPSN

[9] = tested on: K. pneumoniae (5639), VIM-24; experiment: Imipenem MIC, broth microdilution, clinical isolate; format: cell-based; conditions: MMTZ at constant 100 mg/L
In short: as §1

[10] = tested on: Enterobacter spp. (42713), IMP; experiment: as above; format: cell-based; conditions: for MIC of imipenem (IMI) + MMTZ: Enterobacter spp. (42713), IMP, MMTZ at constant 100 mg/L
In short: as §1

[11] = tested on: K. aerogenes (6915), VIM-2; experiment: as above; format: cell-based; conditions: MMTZ at constant 100 mg/L
In short: as §1

[12] = tested on: K. pneumoniae (6907), VIM-2; experiment: as above; format: cell-based; conditions: MMTZ at constant 100 mg/L
In short: as §1

[13] = tested on: E. coli (8.68), NDM-1; experiment: as above; format: cell-based; conditions: for MIC of imipenem (IMI) + MMTZ: E. coli (8.68), NDM-1, MMTZ at constant 100 mg/L
In short: as §1

[14] = tested on: P. mirabilis (UNC KPC 170), IMP; experiment: Carbapenem; format: cell-based; conditions: tested using meropenem (footnote a)
In short: as §1

[15] = tested on: K. pneumoniae (LC 82), IMP-13; experiment: Imipenem MIC, broth microdilution, clinical isolate; format: cell-based; conditions: MMTZ at constant 100 mg/L
In short: as §1

[16] = tested on: clinical isolates producing MBLs; experiment: Antimicrobial susceptibility testing, statements on the whole panel; format: cell-based; conditions: MMTZ at constant 100 mg/L, Enterobacterales clinical isolates
In short: as §1

[17] = Chemical stability in PBS; format: physicochemical; conditions: PBS pH 7.2, 27 °C

Sequence of E. coli cells expressing NDM-1 (C7C422 29-270, looked up): as the sequence (C7C422 29-270, looked up, species assumed) above

Structure (SMILES) | IC50 [1] [nM] | Ki [3] [nM] | MIC of imipenem (IMI) + MMTZ [5] [µg/mL] | Ki [7] [nM] | Ki [8] [nM] | MIC of imipenem (IMI) + MMTZ [9] [µg/mL] | MIC of imipenem (IMI) + MMTZ [10] [µg/mL] | MIC of imipenem (IMI) + MMTZ [11] [µg/mL] | MIC of imipenem (IMI) + MMTZ [12] [µg/mL] | MIC of imipenem (IMI) + MMTZ [13] [µg/mL] | also measured
CCOC(=O)[C@@]1(CS)N[C@@H](C(=O)O)CS1 [D-anti-1a, (2R,4S)-2-(ethoxycarbonyl)-2-(mercaptomethyl)thiazolidine-4-carboxylic acid] | 64000 ± 5000 | 2500 ± 500 | 8 | 390 ± 40 | 1300 ± 100 | 4 | 8 | 2 | 2 | 16 | Cytotoxicity (cell viability) [2]: induced a decline in cell viability percentages in almost all conditions; Cytotoxicity (cell viability) [4]: induced a decline in cell viability percentages in almost all conditions; Cytotoxicity (cell viability) [6]: induced a decline in cell viability percentages in almost all conditions
CCOC(=O)[C@]1(CS)N[C@H](C(=O)O)C(C)(C)S1 [L-anti-1b, (2S,4R)-2-(Ethoxycarbonyl)-2-(mercaptomethyl)-5,5-dimethylthiazolidine-4-carboxylic acid] | 160000 ± 10000 | 440 ± 60 | 8 | 750 ± 90 | 460 ± 50 | 4 | 8 | 2 | 1 | 16 | Fold more active against NDM-1 than its enantiomer [3]: 7 fold; Fold more potent NDM-1 inhibitor than L-BTZ-1 [3]: 12 fold
CCOC(=O)[C@]1(CS)N[C@@H](C(=O)O)C(C)(C)S1 [D-syn-1b, (2S,4S)-2-(Ethoxycarbonyl)-2-(mercaptomethyl)-5,5-dimethylthiazolidine-4-carboxylic acid] |  |  | 8 | 1900 ± 100 | 2000 ± 200 | 8 | 8 | 4 | 4 | 32 | Fold more active against NDM-1 than its enantiomer [3]: 13 fold; Fold more potent NDM-1 inhibitor than L-BTZ-1 [3]: 12 fold
C[C@@H](O)[C@H]1C(=O)N2C(C(=O)O)=C(SCCN=CN)C[C@H]12 [IMI, imipenem, reference compound] |  |  |  |  |  |  |  |  |  |  | MIC of carbapenem alone (column IMI) [14]: 16 µg/mL; MIC ([10]; Enterobacter, read-out: MIC of imipenem (IMI) alone): 16 µg/mL; MIC ([13]; Escherichia coli, read-out: MIC of imipenem (IMI) alone): 64 µg/mL
CCOC(=O)[C@]1(CS)N[C@H](C(=O)O)CS1 [L-anti-1a, (2S,4R)-2-(ethoxycarbonyl)-2-(mercaptomethyl)thiazolidine-4-carboxylic acid] | 54000 ± 4000 | 5200 ± 700 | 8 | 380 ± 50 | 1000 ± 200 | 8 | 16 | 4 | 2 |  | MIC of imipenem (IMI) + MMTZ [15]: 0.5 µg/mL; Cytotoxicity (cell viability) [6]: more selectively toxic towards the HEK293 cell line
CCOC(=O)[C@@]1(CS)N[C@@H](C(=O)O)C(C)(C)S1 [D-anti-1b, (2R,4S)-2-(Ethoxycarbonyl)-2-(mercaptomethyl)-5,5-dimethylthiazolidine-4-carboxylic acid] | 210000 ± 10000 | 3100 ± 300 | 8 | 900 ± 100 | 930 ± 80 | 1 | 8 | 2 | 1 | 16 | Reduction in MIC values of imipenem [16]: up to 16 fold; Degradation in PBS by LCMS ([17]; 6 h): did not hydrolyse to penicillamine and the main degradation product was the disulphide derivative; Intact MMTZ remaining ([17]; after 6 hours): 88%
CCOC(=O)[C@@]1(CS)N[C@H](C(=O)O)C(C)(C)S1 [L-syn-1b, (2R,4R)-2-(Ethoxycarbonyl)-2-(mercaptomethyl)-5,5-dimethylthiazolidine-4-carboxylic acid] | 230000 ± 30000 | 8000 ± 1000 |  | 3600 ± 400 | 6000 ± 600 | 8 | 16 | 4 | 4 | 32 | MIC of imipenem (IMI) + MMTZ [15]: 1 µg/mL
